Among the data in ChEMBL document CHEMBL3244343, “7-(Aminoethyl) ether and thioether of daunomycinone” (1979) are T/C, ΔTm and EC50 values, retold here.

For test [1], the system named is P388. Put plainly: Antitumor activity against mouse P388 cells allografted in mouse assessed as increase in survival time at 0.78 mg/kg, po qd administered from day 1 to day 9 relative to control. The class given is functional.
The test system of test [2] is P388. Put plainly: Antitumor activity against mouse P388 cells allografted in mouse assessed as increase in survival time at 2 mg/kg, po q4d administered on days 5, 9 and 13 relative to control. The class given is functional. The procedure, abridged:
(§1)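 P388 leukemia cells were injected ip into mice on day 0, and the tumor was allowed to advance before dosing on days 5, 9 and 13. Read-out is the survival time of treated relative to control mice (T/C, %), with ≥125% required for activity. Each value comes from a single test.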

Test [3] in a line: Binding affinity to DNA (unknown origin) assessed as DNA interaction by measuring change in melting temperature. The procedure, abridged:
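Thermal denaturation (melting temperature) shift of DNA in solution, read as ΔTm in °C. Buffer was 0.010 M phosphate, pH 7.0, with 10^-5 M EDTA plus 5% Me2SO to solubilize the compounds. Other steps followed a previously described method.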

Test [4] relates to L1210. Put plainly: Inhibition of RNA synthesis in mouse L1210 cells assessed as inhibition of [3H]uridine incorporation. The class given is functional. Particulars: read-out: ED50 (the source's name). The procedure, abridged: (§2)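 L1210 leukemia cells in culture. Incorporation of [3H]thymidine (DNA) or [3H]uridine (RNA) was measured, and the dose giving 50% inhibition (ED50) was reported. Follows a previously described procedure, with 1% Me2SO added for some compounds.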

Test [5] has as its system L1210. Description: Inhibition of DNA synthesis in mouse L1210 cells assessed as inhibition of [3H]thymidine incorporation. The class given is functional. To be noted: read-out: ED50 (the source's name). The procedure, abridged:
as §2

Test [6] relates to P388. Put plainly: Antitumor activity against mouse P388 cells allografted in mouse assessed as increase in survival time at 6.25 mg/kg, po qd administered from day 1 to day 9 relative to control. It counts as functional.
In test [7] the test system is P388. Put plainly: Antitumor activity against mouse P388 cells allografted in mouse assessed as increase in survival time at 50 mg/kg, po q4d administered on days 5, 9 and 13 relative to control. It counts as functional. The procedure, abridged:
as §1

The test system of test [8] is P388. Put plainly: Antitumor activity against mouse P388 cells allografted in mouse assessed as increase in survival time at 1 mg/kg, po q4d administered on days 5, 9 and 13 relative to control. It counts as functional. The procedure, abridged: as §1
The test system of test [9] is P388. Description: Antitumor activity against mouse P388 cells allografted in mouse assessed as increase in survival time at 200 mg/kg, po q4d administered on days 5, 9 and 13 relative to control. The class given is functional. In a few lines: as §1

In general, T/C refers to the result in the treated group divided by that in the control group, in per cent. Broadly, the ΔTm is the shift of the melting midpoint relative to a reference. On to `COc1cccc2c1C(=O)c1c(O)c3c(c(O)c1C2=O)C[C@@](O)(C(C)=O)C[C@@H]3O[C@H]1C[C@H](N)[C@H](O)[C@H](C)O1.Cl` [DAUNORUBICIN HYDROCHLORIDE], for which the T/C in the test on P388 [1] was 160%; in the test on P388 [2], 133%. Besides, the ΔTm in test [3] was determined as 11.2 °C. In addition, the EC50 with L1210 [4] was determined as 300 nM; in the test with L1210 [5], 400 nM.

Consider `COc1cccc2c1C(=O)c1c(O)c3c(c(O)c1C2=O)C[C@@](O)(C(C)=O)C[C@@H]3OC(=O)CCN.Cl`, for which the ΔTm in [3] stood at 1 °C. Further, the T/C is reported as 126% in the test with P388 [6] and 116% in the test on P388 [7]. The EC50 in the test on L1210 [4] turned out to be 6000 nM; in the test on L1210 [5], 8000 nM.

As to `COc1cccc2c1C(=O)c1c(O)c3c(c(O)c1C2=O)C[C@@](O)(C(=O)CO)C[C@@H]3O[C@H]1C[C@H](N)[C@H](O)[C@H](C)O1` [DOXORUBICIN], the T/C in the test with P388 [1] came to 197%; with P388 [8], 130%. Also, in test [3], the ΔTm turned out to be 13.6 °C. Further, the figures for the EC50 in the test on L1210 [4] and with L1210 [5] were 700 nM and 2000 nM, respectively.

Regarding `COc1cccc2c1C(=O)c1c(O)c3c(c(O)c1C2=O)C[C@@](O)(C(C)=O)C[C@@H]3OCCN.Cl`, in [3], the ΔTm is 8.2 °C. Further, the values for the EC50 in the test with L1210 [4] and in the test on L1210 [5] were 1000 nM and 2000 nM, respectively. In addition, in the test with P388 [7], the T/C came to 112%.

Take `COc1cccc2c1C(=O)c1c(O)c3c(c(O)c1C2=O)C[C@@](O)(C(C)=O)C[C@@H]3SCCN.Cl`: the ΔTm in [3] was 6.3 °C. Also, the T/C in the test with P388 [9] stood at 109%. For the same compound, the results for the EC50 with L1210 [4] and in the test on L1210 [5] were 4000 nM and 6000 nM, respectively.
